# Assay outcomes: PubChem, Broad Institute
# DENV2 CPE rescue – inhibitors of DENV2 cytopathic effect; AID 651640; DENV2-infected cells, cytopathic effect rescue, plate reader; CPE inhibition, % at 9.99 µM; actives 1.7% (n = 350,000); in the data active = CPE inhibition above about 20%, passing the limit was not always enough; tested in BHK-21 cells;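 also: 0% = median of neutral control wells and 100% = median of positive control wells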
# Xi reactivation – X-chromosome reactivation activator. XiGFP mouse fibroblasts, % GFP-positive cells imaging, 3 d; cells co-treated with 5-aza-dC sensitizer; scaled so ellipticine positive control = 100%. activation, % at 7.58 µM. actives 0.055% (n = 360,000). AID 743238;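 active = mean normalized replicate activation at least 10% and every replicate at or above 10%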;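 also: 0% = median of on-plate neutral control wells and 100% = ellipticine 6 µM median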
#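 System: SV40-immortalized XiGFP fibroblast cells, line 68-5-11 / Incubation: 3-day compound exposure, then 15 min fixation at room temperature / Compound: single concentration per compound, delivered by pin transfer / Buffer or medium: DMEM plus 5-aza-dC sensitizer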
# FN deposit inh – fibronectin deposition inhibition; AH1F fibroblasts, Alexa488-fibronectin deposition fluorescence, overnight; inhibition, % at 12.6 µM; actives 0.086% (n = 350,000); AID 743247;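 active = mean inhibition across replicates of 30% or more, regardless of how many single replicates reach that level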;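 also: positive control wells lacked labelled fibronectin entirely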
#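 Material – AH1F fibroblast monolayer, labelled fibronectin deposition · Reagent – labelled fibronectin 24 nM · Timing – 1 h adhesion, overnight exposure · Measured by – fluorescence at 485 nm excitation, 525 nm emission · Read-out – inhibition of fibronectin deposition signal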
# CASP6 VEID inh – blocks human caspase-6 cleavage activity. purified caspase-6, Z-VEID-R110 cleavage fluorescence. actives 0.53% (n = 350,000). inhibition, % at 12.5 µM. P55212;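 active = mean inhibition across replicates at least about 35%, with every replicate also reaching that limit, limit read from the data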;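 also: 0% = median of neutral control wells and 100% = no fluorescence left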
# Target sequence (P55212 24-179 limits assumed): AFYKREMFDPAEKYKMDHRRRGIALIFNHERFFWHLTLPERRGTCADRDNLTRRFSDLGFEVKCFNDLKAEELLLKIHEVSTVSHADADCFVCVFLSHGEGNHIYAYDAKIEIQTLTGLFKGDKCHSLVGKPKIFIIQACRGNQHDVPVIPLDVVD
# Target sequence (P55212 194-293 limits assumed): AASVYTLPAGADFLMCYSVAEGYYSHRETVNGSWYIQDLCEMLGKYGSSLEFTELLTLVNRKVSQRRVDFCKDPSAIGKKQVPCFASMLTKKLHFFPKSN
# CaV13 ICDI inh – Primary screen for inhibitors of IQ motif and Ca2+-dependent inactivation inhibitor domain binding in CACNA1D, Förster resonance energy transfer in living cells, …; HEK cells, CFP/YFP FRET ICDI-IQ, plate reader, 10 min; percent FRET-ratio fall versus neutral wells; inhibition, % at 12.3 µM; actives 0.098% (n = 340,000);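 active = mean replicate inhibition of at least 30% and at least 1% of replicates passing that level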;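 also: 0% = median of the neutral control wells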
# * hit, by the source's call; ? = inconclusive; . = no result given; + = active, no number; ! = not confirmed by another sample. Most compounds without a hit are left out; they make up all but 2% or so of the library.
SMILES,DENV2 CPE rescue,Xi reactivation,FN deposit inh,CASP6 VEID inh,CaV13 ICDI inh
C[C@H](CO)N1C[C@H](C)[C@@H](CN(C)S(=O)(=O)c2ccc(F)cc2)Oc2ccc(NS(C)(=O)=O)cc2CC1=O,10,0,.,44*,.
CCOC(=O)c1sc(/N=C/N(C)C)nc1C,40*,0,-2,1,-5
O=C(C[C@H]1CC[C@@H]2[C@H](COC[C@H](O)CN2C(=O)c2ccc3c(c2)OCO3)O1)NC1Cc2ccccc2C1,24*,0,-1,-2,.
COc1ccc(C#Cc2ccc([C@@H]3[C@@H](CO)N4CCCCN(C(=O)c5ccncc5)C[C@H]34)cc2)cc1,28*,0,.,-1,.
Cc1oc(/N=C/c2ccc(O)cc2O)c(C#N)c1C,.,0,.,12,+
O=c1oc2ccccc2cc1-c1nc2c(s1)CCc1ccccc1-2,.,0,-13,.,-8
CC1(C(=O)Nc2cccc(OC(F)(F)F)c2)Cc2c(-c3cccc(C(N)=O)c3)ccnc2O1 (stereo not drawn),21*,0,15,6,-3
Cc1ccc(NC(=O)CN2C(=O)S/C(=C\c3cccn3-c3cccc(C(=O)O)c3)C2=O)cc1C,15,0,3,1,-31
CC(=O)N1CC2(C1)[C@H](c1ccc(-c3ccc(C#N)cc3)cc1)[C@@H](CO)N2C(=O)C1CC1,84*,0,.,0,.
COc1ccc(-c2cc3nc(-c4ccccc4)cc(N4CCN(C(=O)c5ccccc5)CC4)n3n2)cc1,-15,0,-3,2,-6
O=C(C[C@@H]1C=C[C@H](NS(=O)(=O)c2ccccc2)[C@@H](CO)O1)N1CCC(Cc2ccccc2)CC1,?,0,.,-1,.
C[C@@H]1CCCCO[C@H](CN(C)C(=O)Cc2ccccc2)[C@@H](C)CN([C@@H](C)CO)C(=O)c2cc(NS(=O)(=O)c3cccs3)ccc2O1,-9,0,.,0,.
C[C@@H]1CCCCO[C@H](CN(C)Cc2ccccc2)[C@@H](C)CN([C@H](C)CO)C(=O)c2cc(NC(=O)c3ccccc3)ccc2O1,0,0,7,-2,-6
Cc1cccc(N2C(=O)Cc3ccccc3C2=O)c1,?,0,-1,48*,-3
CCOC(=O)C(NC(=O)Nc1ccc(Cl)cn1)(Oc1ccc(F)cc1)C(F)(F)F (stereo not drawn),78*,0,2,5,-4
Cc1cc2nc(NCCCO)n(CC(=O)c3cc(C(C)(C)C)c(O)c(C(C)(C)C)c3)c2cc1C,32*,0,2,-2,-5
C[C@@H]1CN([C@H](C)CO)C(=O)c2cc(C#CC(C)(C)O)cnc2O[C@H]1CN(C)C(=O)C1CCCCC1,.,-1,.,.,.
O=C(COC(=O)c1ccc([N+](=O)[O-])o1)NCc1ccc(F)cc1,-6,0,3,52*,-7
COc1ccc(C(=O)N2C[C@@H]3[C@H](c4ccccc42)[C@@H](CO)N3C(=O)c2ccc(F)cc2)cc1,-9,0,.,-4,.
CCc1ccc(Nc2n[n+](-c3ccccc3)c(-c3ccc(C(=O)O)cc3)s2)cc1,23*,0,-3,21,-4
CCN(CC)c1ccc2cc(C(N)=O)c(=N)oc2c1,-2,0,1,-3,4
CCCC(=O)Oc1ccc2c(C)cc(=O)oc2c1,0,0,0,7,-5
CC(C)(C)OC(=O)NCCOCCOCCNc1ncnc2ccc(Br)cc12,20*,.,.,3,.
C=C(NC(=O)C(=C)NC(=O)c1csc(C2=NC3c4csc(n4)C4NC(=O)c5csc(n5)C(C(C)(O)C(C)O)NC(=O)C5CSC(=N5)/C(=C/C)NC(=O)C(C(C)O)NC(=O)c5csc(n5)C3(CC2)NC(=O)C(C)NC(=O)C(=C)NC(=O)C(=C)NC(=O)C(C(C)C)NC2C=Cc3c(C(C)O)cc(nc3C2O)C(=O)OC4C)n1)C(N)=O (stereo not drawn),60*,1,-4,9,-15
O=C(c1cccnc1)N1CCCCN2[C@H](CO)[C@@H](c3ccc(C#Cc4ccccc4)cc3)[C@H]2C1,-5,.,.,-2,.
SMILES,DENV2 CPE rescue,Xi reactivation,FN deposit inh,CASP6 VEID inh,CaV13 ICDI inh
C[C@@H]1CN([C@H](C)CO)C(=O)c2cc(NC(=O)CCCN(C)C)ccc2O[C@@H](C)CCCCO[C@H]1CN(C)S(=O)(=O)c1ccccc1,23*,0,-7,0,.
C[C@@H]1CCCCO[C@@H](CN(C)C(=O)Nc2ccc(F)cc2)[C@H](C)CN([C@@H](C)CO)C(=O)c2cc(NS(=O)(=O)c3cccs3)ccc2O1,7,0,.,7,.
C/C(=N\NC(=O)c1ccc(CSc2cccc3cccnc23)cc1)C1CCCCC1,102*,0,7,2,-3
CC(O)(C(=O)c1ccccc1)c1ccccc1 (stereo not drawn),10,0,1,-2,-3
Cc1noc(C)c1S(=O)(=O)Nc1ccc2c(c1)CC(=O)N([C@H](C)CO)C[C@H](C)[C@H](CN(C)S(C)(=O)=O)O2,15,0,.,.,.
O=C(O)c1cccc(NS(=O)(=O)c2ccc3nnn(O)c3c2)c1,.,.,.,.,1
CC(C)NC(=O)N(C)C[C@H]1OCc2cnnn2CCCC(=O)N([C@@H](C)CO)C[C@@H]1C,45*,0,1,0,.
O=C(O)/C(=C\c1cccc(F)c1)c1ccc(S(=O)(=O)N2CCCCC2)s1,-2,0,0,30,-4
Cc1ccc(S(=O)(=O)NCc2ccccc2)cc1C(=O)N1CCN(S(=O)(=O)c2ccccc2F)CC1,58*,0,-5,-1,-9
CCOc1ccc(NC(=O)CN(C)C(=O)CCCNC(=O)c2ccc(Cl)cc2)cc1OCC,?,0,-7,-5,32*
COC(=O)[C@@]1(Cc2ccc(F)cc2)[C@H]2c3cc(C(=O)N4CCCC4)n(CCc4ccccn4)c3C[C@H]2CN1C(=O)c1ccccc1,-9,0,44*,-3,-5
CO[C@@H]1CN(C)C(=O)c2ccc(NC(=O)c3cccc(F)c3)cc2OC[C@H](C)N(C(C)=O)C[C@@H]1C,34*,0,.,4,.
CCC(=O)N(C)C[C@@H]1Oc2ncc(Br)cc2C(=O)N([C@H](C)CO)C[C@H]1C,29*!,0,0,2,-1
CCOC(=O)C(=O)Cc1cccnn1,0,0,-1,44*,-5
CCCNC(=O)N1[C@@H](CO)[C@H](c2ccccc2)[C@@H]1CNC(=O)c1ccc(F)cc1,.,0,-5,.,.
CC(C)=CCc1c(O)cc2c(c1O)C(=O)CC(c1ccccc1)O2 (stereo not drawn),-3,.,.,-4,.
C[C@@H]1CN([C@@H](C)CO)C(=O)c2cc(NC(=O)CCCN(C)C)ccc2O[C@@H](C)CCCCO[C@H]1CN(C)S(=O)(=O)c1ccccc1,15,0,-12,0,.
Cc1ccccc1-c1ccc(CN2C(C)C(=O)N(Cc3cn(Cc4ccco4)nn3)CCS2(=O)=O)cc1 (stereo not drawn),12,0,.,-1,-7
OC[C@@H]1[C@H]2c3ccccc3OC1(CO)N=C1SCc3ccccc3CN12,2,.,.,-2,.
Cc1ccc(NC(=O)CSCC(=O)Nc2ccc(S(=O)(=O)N3CCCC3)cc2)cc1,-4,0,4,5,-4
Cc1ccc(S(=O)(=O)Nc2ccc3c(c2)C(=O)N([C@@H](C)CO)C[C@@H](C)[C@H](CN(C)S(=O)(=O)c2ccc(Cl)cc2)OCCCC[C@@H](C)O3)cc1,83*,0,-1,.,.
CCCNC1=C(N(C(C)=O)c2cccc(F)c2)C(=O)c2ccccc2C1=O,.,1,14,80*,-4
